We go through one molecule from article PMC3288537 (ACS Chemical Biology, 2011).

Holding throughout (type): biochemical
In one assay the target is T1, HePTP (Homo sapiens, UniProt P35236).
T1 sequence (P35236 1-360): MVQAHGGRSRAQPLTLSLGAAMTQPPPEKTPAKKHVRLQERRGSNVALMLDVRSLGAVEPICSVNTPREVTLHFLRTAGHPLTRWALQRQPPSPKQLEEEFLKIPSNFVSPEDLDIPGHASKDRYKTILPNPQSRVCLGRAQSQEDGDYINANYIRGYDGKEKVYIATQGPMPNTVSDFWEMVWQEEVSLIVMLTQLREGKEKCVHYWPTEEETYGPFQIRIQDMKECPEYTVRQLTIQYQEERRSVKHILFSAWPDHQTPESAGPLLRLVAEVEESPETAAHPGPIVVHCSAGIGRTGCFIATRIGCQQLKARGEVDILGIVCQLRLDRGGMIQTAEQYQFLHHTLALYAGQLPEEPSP
Description: Dose-response OMFP phosphatase assay, HePTP.

In the next assay the target is T2, MKP-3 (Homo sapiens, UniProt Q16828).
T2 sequence (Q16828 1-381): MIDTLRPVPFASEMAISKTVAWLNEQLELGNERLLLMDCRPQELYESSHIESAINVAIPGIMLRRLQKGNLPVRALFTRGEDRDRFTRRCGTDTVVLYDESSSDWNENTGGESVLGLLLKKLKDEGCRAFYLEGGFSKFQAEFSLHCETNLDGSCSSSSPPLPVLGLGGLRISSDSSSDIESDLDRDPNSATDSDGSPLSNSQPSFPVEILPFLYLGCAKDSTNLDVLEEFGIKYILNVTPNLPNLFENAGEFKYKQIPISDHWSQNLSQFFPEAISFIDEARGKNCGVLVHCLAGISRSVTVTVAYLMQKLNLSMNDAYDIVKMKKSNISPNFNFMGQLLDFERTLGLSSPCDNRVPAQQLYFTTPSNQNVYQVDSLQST
Description: Dose-response OMFP phosphatase assay, MKP-3. Particulars: read-out: IC50 MKP-3; OMFP substrate.

A further assay has as its target VHR (Homo sapiens, UniProt P51452). In words: Dose-response OMFP phosphatase assay, VHR. The conditions noted are these: read-out: IC50 VHR; OMFP substrate.
In the next assay the target is T3, STEP (Homo sapiens, UniProt P54829).
T3 sequence (P54829 1-565): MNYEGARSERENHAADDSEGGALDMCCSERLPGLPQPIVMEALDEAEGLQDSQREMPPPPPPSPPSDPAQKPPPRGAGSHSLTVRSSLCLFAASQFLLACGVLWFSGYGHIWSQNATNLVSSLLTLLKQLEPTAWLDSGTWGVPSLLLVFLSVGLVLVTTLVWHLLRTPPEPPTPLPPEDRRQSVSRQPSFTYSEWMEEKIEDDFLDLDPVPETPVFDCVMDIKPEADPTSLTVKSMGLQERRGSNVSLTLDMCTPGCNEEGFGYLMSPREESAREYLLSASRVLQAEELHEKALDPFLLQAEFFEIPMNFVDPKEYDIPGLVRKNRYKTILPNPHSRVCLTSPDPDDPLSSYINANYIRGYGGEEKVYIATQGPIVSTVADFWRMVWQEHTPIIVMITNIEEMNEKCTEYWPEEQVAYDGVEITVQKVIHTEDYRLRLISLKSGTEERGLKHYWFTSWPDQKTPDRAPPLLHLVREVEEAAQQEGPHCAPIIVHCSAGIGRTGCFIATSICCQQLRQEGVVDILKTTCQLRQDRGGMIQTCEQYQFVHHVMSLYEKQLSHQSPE
In words: Dose-response OMFP phosphatase assay, STEP. Particulars: read-out: IC50 STEP; OMFP substrate.

Another assay deals with T4, LYP (Homo sapiens, UniProt Q9Y2R2).
T4 sequence (Q9Y2R2 1-807): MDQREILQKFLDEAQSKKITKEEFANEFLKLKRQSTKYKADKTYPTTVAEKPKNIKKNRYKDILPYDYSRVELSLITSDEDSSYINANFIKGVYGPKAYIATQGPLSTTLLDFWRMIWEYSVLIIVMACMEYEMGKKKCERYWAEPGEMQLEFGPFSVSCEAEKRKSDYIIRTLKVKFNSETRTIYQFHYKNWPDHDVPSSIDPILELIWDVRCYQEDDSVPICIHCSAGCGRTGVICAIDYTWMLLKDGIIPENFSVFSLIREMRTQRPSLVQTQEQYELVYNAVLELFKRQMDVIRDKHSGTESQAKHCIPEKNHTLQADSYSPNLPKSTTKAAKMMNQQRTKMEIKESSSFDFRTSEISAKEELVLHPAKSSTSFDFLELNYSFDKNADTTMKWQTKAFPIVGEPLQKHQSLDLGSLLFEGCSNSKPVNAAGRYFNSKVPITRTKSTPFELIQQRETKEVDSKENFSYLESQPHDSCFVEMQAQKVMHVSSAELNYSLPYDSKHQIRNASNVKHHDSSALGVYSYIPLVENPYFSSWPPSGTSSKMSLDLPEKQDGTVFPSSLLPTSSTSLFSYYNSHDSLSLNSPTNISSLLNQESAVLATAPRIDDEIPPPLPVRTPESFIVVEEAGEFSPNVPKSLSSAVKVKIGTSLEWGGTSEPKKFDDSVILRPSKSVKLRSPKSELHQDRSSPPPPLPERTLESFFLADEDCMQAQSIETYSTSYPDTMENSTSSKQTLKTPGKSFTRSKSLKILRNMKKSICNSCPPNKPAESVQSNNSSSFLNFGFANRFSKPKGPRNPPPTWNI
In words: Dose-response OMFP phosphatase assay, LYP. Particulars: read-out: IC50 LYP; OMFP substrate.

The target in a further assay is LAR (Homo sapiens, UniProt P10586). In words: Dose-response OMFP phosphatase assay, LAR. Particulars: read-out: IC50 LAR; OMFP substrate. The procedure, abridged:
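Ten-point 2-fold dilution series of test compound prepared in DMSO. Fluorescence (ex 485/em 528 nm) read in kinetic mode over 10 min; progress-curve slopes taken as activity. IC50 by nonlinear regression (sigmoidal, variable slope).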

For a further assay, the target named is T5, HePTP H237A mutant (Homo sapiens, UniProt P35236, H258A).
T5 sequence (P35236 22-360 H258A limits assumed): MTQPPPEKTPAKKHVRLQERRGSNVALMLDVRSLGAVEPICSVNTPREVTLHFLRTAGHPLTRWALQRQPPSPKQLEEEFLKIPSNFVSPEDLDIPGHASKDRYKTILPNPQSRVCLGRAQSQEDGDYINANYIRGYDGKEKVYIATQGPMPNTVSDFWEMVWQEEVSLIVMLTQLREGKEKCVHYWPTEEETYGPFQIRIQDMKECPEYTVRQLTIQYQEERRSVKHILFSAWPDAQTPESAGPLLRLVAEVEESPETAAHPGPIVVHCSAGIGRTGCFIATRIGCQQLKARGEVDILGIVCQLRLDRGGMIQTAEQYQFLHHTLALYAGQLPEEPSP
Description: Dose-response OMFP phosphatase assay, HePTP H237A mutant. The conditions noted are these: read-out: IC50 HePTP H237A.

Sequence of VHR (P51452 whole entry, species assumed): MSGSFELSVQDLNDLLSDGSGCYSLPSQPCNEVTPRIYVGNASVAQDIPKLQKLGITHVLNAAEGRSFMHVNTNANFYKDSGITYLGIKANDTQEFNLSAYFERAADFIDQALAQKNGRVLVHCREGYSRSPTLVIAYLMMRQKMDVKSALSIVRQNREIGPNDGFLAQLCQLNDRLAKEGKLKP
Sequence of LAR (P10586 30-1907, species assumed): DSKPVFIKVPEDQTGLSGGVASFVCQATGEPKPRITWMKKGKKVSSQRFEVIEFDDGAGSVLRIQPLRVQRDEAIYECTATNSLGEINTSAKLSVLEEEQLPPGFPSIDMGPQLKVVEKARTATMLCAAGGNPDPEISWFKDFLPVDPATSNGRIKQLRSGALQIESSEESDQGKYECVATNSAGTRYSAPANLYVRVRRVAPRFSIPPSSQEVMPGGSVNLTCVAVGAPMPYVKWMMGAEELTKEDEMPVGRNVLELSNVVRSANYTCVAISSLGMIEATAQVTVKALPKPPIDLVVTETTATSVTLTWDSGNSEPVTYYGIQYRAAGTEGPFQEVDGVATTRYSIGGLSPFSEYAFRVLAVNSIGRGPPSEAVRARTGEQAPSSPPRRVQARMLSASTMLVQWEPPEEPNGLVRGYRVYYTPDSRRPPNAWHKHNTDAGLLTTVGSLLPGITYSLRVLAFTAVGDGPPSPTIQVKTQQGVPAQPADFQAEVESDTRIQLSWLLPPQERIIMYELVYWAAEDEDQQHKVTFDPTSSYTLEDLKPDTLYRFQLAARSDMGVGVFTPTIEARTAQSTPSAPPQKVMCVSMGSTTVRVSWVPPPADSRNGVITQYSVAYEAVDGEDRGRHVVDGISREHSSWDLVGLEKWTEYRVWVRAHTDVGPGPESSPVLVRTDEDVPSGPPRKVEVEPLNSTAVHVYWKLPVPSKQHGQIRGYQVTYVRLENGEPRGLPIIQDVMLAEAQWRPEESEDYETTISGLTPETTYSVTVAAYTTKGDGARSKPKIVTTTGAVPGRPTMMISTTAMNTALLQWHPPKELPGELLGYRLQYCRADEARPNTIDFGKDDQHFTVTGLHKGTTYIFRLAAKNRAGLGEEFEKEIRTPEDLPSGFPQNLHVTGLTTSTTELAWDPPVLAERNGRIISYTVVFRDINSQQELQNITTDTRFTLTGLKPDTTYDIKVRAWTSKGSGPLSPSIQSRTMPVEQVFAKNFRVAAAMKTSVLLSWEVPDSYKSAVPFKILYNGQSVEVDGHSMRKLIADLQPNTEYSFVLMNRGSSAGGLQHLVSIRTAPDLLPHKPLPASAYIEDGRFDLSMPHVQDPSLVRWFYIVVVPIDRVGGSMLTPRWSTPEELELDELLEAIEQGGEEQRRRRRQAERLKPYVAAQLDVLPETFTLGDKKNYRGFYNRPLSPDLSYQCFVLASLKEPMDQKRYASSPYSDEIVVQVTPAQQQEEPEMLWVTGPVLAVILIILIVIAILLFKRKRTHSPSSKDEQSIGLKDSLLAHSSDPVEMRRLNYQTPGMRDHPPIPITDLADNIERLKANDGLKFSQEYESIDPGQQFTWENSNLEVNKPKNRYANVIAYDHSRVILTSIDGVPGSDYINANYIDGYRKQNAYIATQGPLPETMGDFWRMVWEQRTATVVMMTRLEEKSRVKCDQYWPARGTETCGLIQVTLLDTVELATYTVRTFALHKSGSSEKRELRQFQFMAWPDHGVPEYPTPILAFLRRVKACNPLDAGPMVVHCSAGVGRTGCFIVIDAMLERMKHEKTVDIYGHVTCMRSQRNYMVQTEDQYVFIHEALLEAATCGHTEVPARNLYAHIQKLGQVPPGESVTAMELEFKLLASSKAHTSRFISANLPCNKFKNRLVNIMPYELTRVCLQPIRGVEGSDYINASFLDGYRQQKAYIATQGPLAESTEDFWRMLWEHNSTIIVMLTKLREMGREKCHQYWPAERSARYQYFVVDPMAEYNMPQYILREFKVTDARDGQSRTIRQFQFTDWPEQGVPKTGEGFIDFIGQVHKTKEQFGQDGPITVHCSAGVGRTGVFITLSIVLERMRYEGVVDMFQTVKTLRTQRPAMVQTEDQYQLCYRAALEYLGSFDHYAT

Turning to `O=C(O)c1ccccc1-c1ccc(/C=c2\sc3nc4cc(Br)cnc4n3c2=O)o1` [Compound 1], the “time-dependent inhibition of HePTP (progress curves)” value at HePTP (progress curves linear over 98 min at different concentrations) was “no time-dependent inhibition”. Moreover, the IC50 at HePTP (read-out: IC50 HePTP, OMFP substrate) was determined as 0.21 µM; at MKP-3, 5.2 µM; at VHR, 1.9 µM; at STEP it was 6.3 µM; at LYP, 1.9 µM; on LAR it was 73 µM. Besides, on HePTP H237A mutant, the IC50 worked out at 2.8 µM.
